{"source": "ChEMBL document CHEMBL3526119", "about": "“Effect of the CYP2C8 genotype on the pharmacokinetics and pharmacodynamics of repaglinide” (Drug Metab Dispos, 2011)", "type_in_all_cases": "ADME, organism-based", "key": {"[1]": {"test": "Cmax in healthy white human with SLCO1B1 521TC/CYP2C8*1/*3 combined genotype at 2 mg, po", "design": "dose 2 mg, route oral", "settings": "in vivo", "summary_of_the_method": "(§1)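 Healthy Caucasians genotyped for CYP2C8*3 and SLCO1B1 521T>C were given a single oral 2 mg dose of repaglinide, and alcohol, caffeine and grapefruit were withheld. Plasma was sampled before dosing and at 15 times from 0.25 to 24 h. Drug was measured by LC-MS/MS against diclofenac internal standard, linear 0.098–79.139 µg/L. Noncompartmental analysis: Cmax taken as observed; AUC by linear/log-linear trapezoidal rule extrapolated to infinity.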"}, "[2]": {"test_system": "Homo sapiens", "test": "Maximal change in blood glucose concentration in healthy white human plasma at 2 mg, po up to 6 hrs", "settings": "in vivo", "summary_of_the_method": "(§2)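 Venous blood glucose was read at each blood sampling time after a single oral 2 mg dose, with fasting up to 6 h. […] Maximal change is the largest change from baseline. Mean change is the average difference between values up to 6 h post-dose and baseline.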"}, "[3]": {"test_system": "Homo sapiens", "test": "Mean change in blood glucose concentration in healthy white human plasma SLCO1B1 521TT/CYP2C8*1/*1 combined genotype at 2 mg, po", "settings": "in vivo", "summary_of_the_method": "(§3)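 Single 2 mg oral dose in healthy Caucasian volunteers genotyped for CYP2C8*3, with SLCO1B1 521T>C also typed. […] Mean change is the average difference between values up to 6 h post-dose and baseline. Fasting lasted to 6 h. Mean with 95% CI or SD by genotype group.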"}, "[4]": {"test": "Tmax in healthy white human with CYP2C8*1/*3 genotype at 2 mg, po", "settings": "in vivo"}, "[5]": {"test": "AUC (0 to infinity) in healthy white human with CYP2C8*1/*1 genotype at 2 mg, po", "design": "dose 2 mg, time infinity, route oral", "settings": "plasma", "summary_of_the_method": "as §1"}, "[6]": {"test_system": "Homo sapiens", "test": "Maximal change in insulin concentration in healthy white human plasma with CYP2C8*3/*3 genotype at 2 mg, po up to 6 hrs", "settings": "in vivo", "summary_of_the_method": "(§4)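 Plasma insulin was sampled up to 6 h after a single oral 2 mg dose, with subjects fasting. It was measured by solid-phase enzyme-labelled chemiluminescent immunometric assay, calibration range 2–300 mU/l. Maximal change is the largest change from the baseline concentration within 6 h.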"}, "[7]": {"test": "Oral clearance in healthy white human with CYP2C8*1/*1 genotype at 2 mg, po", "settings": "in vivo", "summary_of_the_method": "(§5)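 Repaglinide was assayed by LC-MS/MS with diclofenac internal standard (LLOQ 0.098 µg/L). Noncompartmental analysis gave AUC by linear/log-linear trapezoidal rule extrapolated to infinity. Weight-adjusted oral clearance = dose/(AUC × body weight).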"}, "[8]": {"test_system": "Homo sapiens", "test": "Mean change in insulin concentration in healthy white human plasma with SLCO1B1 521TT/CYP2C8*3/*3 combined genotype at 2 mg, po", "settings": "in vivo", "summary_of_the_method": "(§6)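 Healthy Caucasians got a single 2 mg oral dose and were genotyped for CYP2C8*3 and SLCO1B1 521T>C. Plasma insulin was sampled from pre-dose to 6 h and measured by solid-phase enzyme-labelled chemiluminescent immunometric assay (calibration 2–300 mU/l). Mean change is the average of post-dose values minus baseline up to 6 h, summarised per genotype group.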"}, "[9]": {"test": "Terminal half life in healthy white human at 2 mg, po", "settings": "in vivo, read-out: beta t1/2 (converted)", "summary_of_the_method": "(§7)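 Single oral 2 mg dose; plasma sampled pre-dose and from 0:15 to 24 h post-dose (15 samples). Repaglinide measured by LC-MS/MS with diclofenac internal standard; calibration 0.098–79.139 µg/L. Noncompartmental analysis; AUC by linear/log-linear trapezoidal rule extrapolated to infinity. Reported as mean with 95% CI for all subjects and for each CYP2C8*3 genotype group.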"}, "[10]": {"test_system": "Homo sapiens", "test": "Mean change in blood glucose concentration in healthy white human plasma SLCO1B1 521TT/CYP2C8*3/*3 combined genotype at 2 mg, po", "settings": "in vivo", "summary_of_the_method": "as §3"}, "[11]": {"test_system": "Homo sapiens", "test": "Mean change in blood glucose concentration in healthy white human plasma SLCO1B1 521TC/CYP2C8*1/*1 combined genotype at 2 mg, po", "settings": "in vivo", "summary_of_the_method": "as §2"}, "[12]": {"test": "Tmax in healthy white human with CYP2C8*1/*1 genotype at 2 mg, po", "settings": "in vivo"}, "[13]": {"test_system": "Homo sapiens", "test": "Mean change in blood glucose concentration in healthy white human plasma SLCO1B1 521CC/CYP2C8*3/*3 combined genotype at 2 mg, po", "settings": "in vivo", "summary_of_the_method": "as §2"}, "[14]": {"test_system": "Homo sapiens", "test": "Maximal change in insulin concentration in healthy white human plasma at 2 mg, po up to 6 hrs", "settings": "in vivo", "summary_of_the_method": "as §4"}, "[15]": {"test": "Cmax in healthy white human with SLCO1B1 521CC/CYP2C8*1/*3 combined genotype at 2 mg, po", "design": "dose 2 mg, route oral", "settings": "in vivo", "summary_of_the_method": "as §1"}, "[16]": {"test": "Terminal half life in healthy white human with CYP2C8*1/*1 genotype at 2 mg, po", "settings": "in vivo, read-out: beta t1/2 (converted)", "summary_of_the_method": "as §7"}, "[17]": {"test": "Oral clearance in healthy white human with CYP2C8*1/*3 genotype at 2 mg, po", "settings": "in vivo", "summary_of_the_method": "as §5"}, "[18]": {"organism": "Homo sapiens", "test": "Maximal change in blood glucose concentration in healthy human plasma with SLCO1B1 521CC genotype at 0.5 mg"}, "[19]": {"test": "Tmax in healthy white human with CYP2C8*3/*3 genotype at 2 mg, po", "settings": "in vivo"}, "[20]": {"test": "AUC (0 to infinity) in healthy white human with SLCO1B1 521CC/CYP2C8*3/*3 combined genotype at 2 mg, po", "design": "dose 2 mg, route oral, time infinity", "settings": "plasma", "summary_of_the_method": "as §1"}, "[21]": {"test_system": "Homo sapiens", "test": "Mean change in blood glucose concentration in healthy white human plasma with CYP2C8*1/*3 genotype at 2 mg, po up to 6 hrs", "settings": "in vivo", "summary_of_the_method": "as §3"}, "[22]": {"test_system": "Homo sapiens", "test": "Mean change in insulin concentration in healthy white human plasma with SLCO1B1 521CC/CYP2C8*1/*3 combined genotype at 2 mg, po", "settings": "in vivo", "summary_of_the_method": "as §6"}, "[23]": {"test": "Cmax in healthy white human with SLCO1B1 521CC/CYP2C8*3/*3 combined genotype at 2 mg, po", "design": "dose 2 mg, route oral", "settings": "in vivo", "summary_of_the_method": "as §1"}, "[24]": {"test": "Cmax in healthy white human with SLCO1B1 521TT/CYP2C8*1/*1 combined genotype at 2 mg, po", "design": "dose 2 mg, route oral", "settings": "in vivo", "summary_of_the_method": "as §1"}, "[25]": {"test_system": "Homo sapiens", "test": "Mean change in insulin concentration in healthy white human plasma with SLCO1B1 521TT/CYP2C8*1/*3 combined genotype at 2 mg, po", "settings": "in vivo", "summary_of_the_method": "as §6"}, "[26]": {"test": "AUC (0 to infinity) in healthy white human with SLCO1B1 521TT/CYP2C8*3/*3 combined genotype at 2 mg, po", "design": "dose 2 mg, time infinity, route oral", "settings": "plasma", "summary_of_the_method": "as §1"}, "[27]": {"test": "AUC (0 to infinity) in healthy white human with SLCO1B1 521TC/CYP2C8*3/*3 combined genotype at 2 mg, po", "design": "dose 2 mg, route oral, time infinity", "settings": "plasma", "summary_of_the_method": "as §1"}, "[28]": {"test": "Cmax in healthy white human at 2 mg, po", "design": "dose 2 mg, route oral", "settings": "in vivo", "summary_of_the_method": "as §1"}, "[29]": {"test_system": "Homo sapiens", "test": "Maximal change in insulin concentration in healthy white human plasma with CYP2C8*1/*1 genotype at 2 mg, po up to 6 hrs", "settings": "in vivo", "summary_of_the_method": "as §4"}, "[30]": {"test_system": "Homo sapiens", "test": "Mean change in insulin concentration in healthy white human plasma at 2 mg, po up to 6 hrs", "settings": "in vivo", "summary_of_the_method": "as §6"}, "[31]": {"test_system": "Homo sapiens", "test": "Maximal change in blood glucose concentration in healthy white human plasma with CYP2C8*1/*1 genotype at 2 mg, po up to 6 hrs", "settings": "in vivo", "summary_of_the_method": "as §2"}, "[32]": {"organism": "Homo sapiens", "test": "Maximal change in blood glucose concentration in healthy human plasma with SLCO1B1 521TC genotype at 0.5 mg"}, "[33]": {"test": "AUC (0 to infinity) in healthy white human with SLCO1B1 521TT/CYP2C8*1/*1 combined genotype at 2 mg, po", "design": "dose 2 mg, route oral, time infinity", "settings": "plasma", "summary_of_the_method": "as §1"}, "[34]": {"organism": "Homo sapiens", "test": "Maximal change in blood glucose concentration in healthy human plasma with SLCO1B1 521TT genotype at 0.5 mg"}, "[35]": {"test_system": "Homo sapiens", "test": "Mean change in blood glucose concentration in healthy white human plasma at 2 mg, po up to 6 hrs", "settings": "in vivo", "summary_of_the_method": "as §3"}}}
{"molecule": "CCOc1cc(CC(=O)N[C@@H](CC(C)C)c2ccccc2N2CCCCC2)ccc1C(=O)O", "note": "[REPAGLINIDE]", "values": [{"measurement": "Cmax", "setting": "[1]", "value": 45, "unit": "ng/mL"}, {"measurement": "Activity", "setting": "[2]", "value": -1.69, "unit": "mM"}, {"measurement": "Activity", "setting": "[3]", "value": -0.4, "unit": "mM"}, {"measurement": "Tmax", "setting": "[4]", "value": 48, "unit": "min"}, {"measurement": "AUC(0-inf)", "setting": "[5]", "value": 106, "unit": "ng·h/mL"}, {"measurement": "Activity", "setting": "[6]", "value": 8.3, "unit": "mU/L"}, {"measurement": "CL/F", "setting": "[7]", "value": 7.5, "unit": "mL/min/kg"}, {"measurement": "Activity", "setting": "[8]", "value": 1, "unit": "mU/l"}, {"measurement": "half-life", "setting": "[9]", "value": 78, "unit": "min"}, {"measurement": "Activity", "setting": "[10]", "value": -0.1, "unit": "mM"}, {"measurement": "Activity", "setting": "[11]", "value": -0.5, "unit": "mM"}, {"measurement": "Tmax", "setting": "[12]", "value": 48, "unit": "min"}, {"measurement": "Activity", "setting": "[13]", "value": -0.8, "unit": "mM"}, {"measurement": "Activity", "setting": "[14]", "value": 18.8, "unit": "mU/L"}, {"measurement": "Cmax", "setting": "[15]", "value": 17.7, "unit": "ng/mL"}, {"measurement": "half-life", "setting": "[16]", "value": 72, "unit": "min"}, {"measurement": "CL/F", "setting": "[17]", "value": 7.67, "unit": "mL/min/kg"}, {"measurement": "Activity", "setting": "[18]", "value": 2.3, "unit": "mM"}, {"measurement": "Tmax", "setting": "[19]", "value": 54, "unit": "min"}, {"measurement": "AUC(0-inf)", "setting": "[20]", "value": 95.8, "unit": "ng·h/mL"}, {"measurement": "Activity", "setting": "[21]", "value": -0.65, "unit": "mM"}, {"measurement": "Activity", "setting": "[22]", "value": 0.6, "unit": "mU/l"}, {"measurement": "Cmax", "setting": "[23]", "value": 67.9, "unit": "ng/mL"}, {"measurement": "Cmax", "setting": "[24]", "value": 52.5, "unit": "ng/mL"}, {"measurement": "Activity", "setting": "[25]", "value": 5.6, "unit": "mU/l"}, {"measurement": "AUC(0-inf)", "setting": "[26]", "value": 116, "unit": "ng·h/mL"}, {"measurement": "AUC(0-inf)", "setting": "[27]", "value": 23.4, "unit": "ng·h/mL"}, {"measurement": "Cmax", "setting": "[28]", "value": 52.8, "unit": "ng/mL"}, {"measurement": "Activity", "setting": "[29]", "value": 23.9, "unit": "mU/L"}, {"measurement": "Activity", "setting": "[30]", "value": 5.5, "unit": "mU/L"}, {"measurement": "Activity", "setting": "[31]", "value": -1.62, "unit": "mM"}, {"measurement": "Activity", "setting": "[32]", "value": 1.9, "unit": "mM"}, {"measurement": "AUC(0-inf)", "setting": "[33]", "value": 92.3, "unit": "ng·h/mL"}, {"measurement": "Activity", "setting": "[34]", "value": 1.9, "unit": "mM"}, {"measurement": "Activity", "setting": "[35]", "value": -0.53, "unit": "mM"}]}
